Hits are enriched below; roughly 4.3% of the tested compounds scored in any of these assays.
WT yeast gro inh: growth inhibition of WT yeast, mitochondrial fusion screen; mitochondrial fusion phenotypic screen, WT strain; inhibition, % at 10 µM; hit rate 2.1% among 190,000; AID 1362; in the data active = inhibition above about 58%; tested in S. cerevisiae
BB579 growth dn: yeast BB579 growth reduction in restrictive medium; inhibition, % at 10 µM; hit rate 0.51% among 140,000; AID 804; S. cerevisiae BB579 growth, OD615, 48 h;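 active = inhibition above a set limit, 3 SD over the mean compound inhibition, cut at about 44% in these data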
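System: Saccharomyces cerevisiae DeaD strain BB579, replicative lifespan model yeast | Buffer or medium: Restrictive glucose-based CSMM-D medium | Times: 4 h preincubation and 48 h exposure at 30 °C | Detection: OD615 turbidity measurement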
RAM inhibit: inhibitors of the yeast RAM network; inhibition, % at 50 µM; S. cerevisiae dse1pr::URA3 reporter, 5-FOA growth OD615, 2 d; analog-sensitive cbk1-as2 kinase mutant strain; AID 868; hit rate 1.8% among 190,000;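 active = inhibition above a set limit, 3 SD over mean compound inhibition, cut at about 8.4% in these data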;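 note: 0% = DMSO-only wells with no growth and 100% = 10 µM 1-NA-PP1 full growth; inhibition rescues growth on 5-FOA so higher OD means more RAM inhibition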
Yeast life ext: yeast lifespan extension; S. cerevisiae growth with nicotinamide, OD615; deaD strain in restrictive glucose medium; hit rate 0.68% among 130,000; inhibition of the nicotinamide effect, % at 10 µM;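 active = inhibition above a set limit, placed 3 SD over the median of all compounds, cut at about 26% in these data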;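 note: 0% = nicotinamide-treated wells and 100% = cells grown without nicotinamide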
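Buffer or medium: CSMM-D glucose medium, restrictive; test system: modified budding yeast, DeaD strain; compound: single dose 10 µM compound, 0.25% DMSO; schedule: culture preincubation 4 h, compound exposure 48 h, both 30 °C; detection: optical density (absorbance) at 615 nm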
* hit, by the source's call.

What do the screens show for `Cc1onc(-c2ccccc2)c1C(=O)NC(=S)NNC(=O)c1ccc(O)cc1O`?
WT yeast gro inh: 28; BB579 growth dn: 80*; RAM inhibit: 1; Yeast life ext: 0

What do the screens show for `O=C1ON=C(c2ccccc2)/C1=C/c1ccc(OS(=O)(=O)c2ccccc2)cc1`?
WT yeast gro inh: -6; BB579 growth dn: 58*; RAM inhibit: 2; Yeast life ext: 11

Results for Cc1cccn2c(=O)c(C=NCc3ccco3)c(Nc3ccc(SC(F)F)cc3)nc12 ?
WT yeast gro inh: 83*; BB579 growth dn: -40; RAM inhibit: 3; Yeast life ext: -23

How did CC(=O)Nc1cccc(NC(=O)CSc2nnnn2Cc2ccccc2)c1 do in these assays?
WT yeast gro inh: 75*; BB579 growth dn: -37; RAM inhibit: 2; Yeast life ext: 2

Results for Cc1cccc(/C(N)=N/OC(=O)c2cccs2)c1 ?
WT yeast gro inh: 8; BB579 growth dn: 10; RAM inhibit: -1; Yeast life ext: -23

What do the screens show for `O=C(CCCSc1nc2ccccc2c(=O)[nH]1)c1ccc(F)cc1`?
WT yeast gro inh: 3; RAM inhibit: 5

How did COc1nc(-c2ccccc2)ncc1S(=O)(=O)c1ccccc1 do in these assays?
WT yeast gro inh: 3; RAM inhibit: 4

How did COC(=O)c1cn(N(C)c2ncc(C(F)(F)F)cc2Cl)c(=O)c2ccccc12 do in these assays?
WT yeast gro inh: 72*; BB579 growth dn: -27; RAM inhibit: 4; Yeast life ext: -6

How did COc1ccc(/C=C/C(=O)Nc2cc(C)nn2-c2nc3ccccc3n2Cc2cccc([N+](=O)[O-])c2)cc1 do in these assays?
WT yeast gro inh: -10; BB579 growth dn: -30; RAM inhibit: 8.9*; Yeast life ext: 0

How did O=C(CCl)c1ccc(Cc2ncc(C(F)(F)F)cc2Cl)s1 do in these assays?
WT yeast gro inh: 11; BB579 growth dn: -13; RAM inhibit: 1; Yeast life ext: 68*

What do the screens show for `O=C(NC1CCN(C(=S)NCCc2ccccc2)CC1)C1CCCCC1`?
WT yeast gro inh: 4; RAM inhibit: 4

What do the screens show for `Clc1cc2nc3ccccn3c2cc1Cl`?
WT yeast gro inh: 77; BB579 growth dn: 43*; RAM inhibit: 2; Yeast life ext: -32

How did CCC(=O)Nc1ccc(S(=O)(=O)Nc2ccc(Cl)nn2)cc1 do in these assays?
WT yeast gro inh: -8; BB579 growth dn: -18; RAM inhibit: 1; Yeast life ext: -2

What do the screens show for `Brc1cnc(N2CCCC2)nc1N1CCOCC1`?
WT yeast gro inh: 55; BB579 growth dn: -32; RAM inhibit: 3; Yeast life ext: -18

How did COc1ccc(OCc2cccc(C(=O)NN)c2)cc1 do in these assays?
WT yeast gro inh: -9; BB579 growth dn: -9; RAM inhibit: 1; Yeast life ext: -5

What do the screens show for `O=C1c2ccccc2CC1(Cc1ccccc1)Cc1ccccc1`?
WT yeast gro inh: 73*; BB579 growth dn: -24; RAM inhibit: 2

Results for COc1ccc(NC(=O)CNc2cccc(C#N)c2)cc1Cl ?
WT yeast gro inh: 71*; BB579 growth dn: -19; RAM inhibit: 2; Yeast life ext: -9

Results for CC1C(c2ccccc2)N(C)C(c2ccccc2)CC1(O)c1ccc(F)cc1 (centres undefined) ?
WT yeast gro inh: 69*; RAM inhibit: -1

What do the screens show for `Nc1nc(-c2ccccc2)c(N=Nc2ccccc2Cl)s1`?
WT yeast gro inh: 16; BB579 growth dn: -22; RAM inhibit: 9.2*; Yeast life ext: -2

What do the screens show for `COc1cc(OC)nc(Oc2ccccc2C(=O)Oc2ccc(C)cc2)n1`?
WT yeast gro inh: 63; BB579 growth dn: -105; RAM inhibit: 9.5*; Yeast life ext: 1

Results for COc1ccccc1CCN1C(=S)NC(C)(C)CC1(C)O (centres undefined) ?
WT yeast gro inh: 70*; BB579 growth dn: -14; RAM inhibit: 1; Yeast life ext: -21

How did COc1ccc(C(=O)CSc2nnc(C(CO)NC(=O)c3ccc(OC)cc3)n2C)cc1 (centres undefined) do in these assays?
WT yeast gro inh: 2; BB579 growth dn: -20; RAM inhibit: 11*; Yeast life ext: -11

How did Cc1cc(/C=C\c2ccccc2)nc2ccccc12 do in these assays?
WT yeast gro inh: 71*; RAM inhibit: 1

Results for Cc1cccc(C)c1N=Cc1c(O)n(-c2nccs2)c(=O)c2ccccc12 ?
WT yeast gro inh: 10; BB579 growth dn: -39; RAM inhibit: 2; Yeast life ext: 33*

Results for COc1ccc(CCNC(=O)c2ccc3ccccc3n2)cc1OC ?
WT yeast gro inh: -4; RAM inhibit: -1
